Experimental data as given in ChEMBL document CHEMBL3351510, “Identification and development of 2-methylimidazo[1,2-a]pyridine-3-carboxamides as Mycobacterium tuberculosis pantothenate synthetase inhibitors” (Bioorg Med Chem, 2014).
≈ marks a conversion by molar mass, not a printed value.

Legend:
Pantothenate synthetase = target: T1, Pantothenate synthetase (Mycobacterium tuberculosis, UniProt P9WIL5); assay: Inhibition of Mycobacterium tuberculosis pantothenate synthetase expressed in Escherichia coli BL21 (DE3) by spectrophotometry
T1 sequence (P9WIL5 whole entry): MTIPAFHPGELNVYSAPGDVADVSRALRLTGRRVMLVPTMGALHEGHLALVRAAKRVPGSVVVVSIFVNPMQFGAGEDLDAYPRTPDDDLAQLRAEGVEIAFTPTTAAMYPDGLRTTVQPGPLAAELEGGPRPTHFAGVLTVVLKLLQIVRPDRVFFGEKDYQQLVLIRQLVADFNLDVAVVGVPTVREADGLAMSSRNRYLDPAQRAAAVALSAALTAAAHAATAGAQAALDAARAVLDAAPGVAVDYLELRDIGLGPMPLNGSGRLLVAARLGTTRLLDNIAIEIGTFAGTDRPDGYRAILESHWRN
Outline: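 Reaction started by adding PS diluted in buffer; absorbance at 340 nm read every 12 s for 120 s. Percent inhibition = 100 × [1 − (compound rate − background rate)/(full reaction rate − background rate)].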

[1] = system: Mycobacterium tuberculosis; assay: Antimycobacterial activity against Mycobacterium tuberculosis H37Rv ATCC 27294 assessed as growth inhibition after 28 days by agar dilution method; type: functional; settings: H37Rv ATCC 27294, 672 h
Outline: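 Agar dilution in Middlebrook 7H11 with OADC; two-fold dilutions, final 50 to 0.78 µg/mL. Inoculum from fresh 7H11 slants, 1 mg/mL wet weight in 0.05% Tween 80 saline, diluted 10⁻² (~10⁷ cfu/mL); 5 µL spotted per tube. Incubated 37 °C, read at 28 days; MIC = lowest concentration giving complete growth inhibition. Isoniazid, ethambutol, GSK358607A references.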

[2] = Cytotoxicity against mouse RAW264.7 cells assessed as inhibition of cell viability at 50 uM after 72 hrs by MTT assay; type: cell-based; settings: read-out: INH
[3] = target: T2, Pantothenate synthetase (Mycobacterium tuberculosis) (UniProt P9WIL5); assay: Binding affinity to Mycobacterium tuberculosis pantothenate synthetase assessed as melting temperature by differential scanning fluorimetry
T2 sequence (whole entry): T1 sequence (P9WIL5 whole entry)
Outline: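 Protein–ligand complexes with SYPRO Orange dye heated 25 to 95 °C in 0.1 °C steps; fluorescence tracked to obtain Tm, with shift relative to native protein taken as stabilisation from binding.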

**Q.** Which results are given for Cc1nc2ccccn2c1C(=O)NNC(=O)c1ccc(Oc2ccccc2)cc1?
**A.** IC50 (Pantothenate synthetase): 7.22 µM; MIC [1]: 32.3 µM (≈ 12.5 µg/mL)

**Q.** Which IC50 (Pantothenate synthetase) does the source give for Cc1nc2ccccn2c1C(=O)N/N=C/c1ccc(F)cc1 here?
**A.** The IC50 was 3.77 µM.

**Q.** What about the MIC [1] of the same compound?
**A.** The MIC was 21 µM (≈ 6.23 µg/mL).

**Q.** And the cytotoxicity at 72 h, 50 µM [2]?
**A.** The cytotoxicity at 72 h, 50 µM was 20.9%.

**Q.** What does the source list for Cc1nc2ccccn2c1C(=O)NNC(=O)C1CCCCC1?
**A.** IC50 (Pantothenate synthetase): 7.7 µM; MIC [1]: 10.4 µM (≈ 3.12 µg/mL); cytotoxicity at 72 h, 50 µM [2]: 31.7%

**Q.** Which IC50 (Pantothenate synthetase) does the source give for Cc1nc2ccccn2c1C(=O)N/N=C/c1ccc(OCc2ccccc2)cc1 here?
**A.** Its IC50 is 5.37 µM.

**Q.** What about the MIC [1] of the same compound?
**A.** The MIC was 32.5 µM (≈ 12.5 µg/mL).

**Q.** Which results are given for Cc1nc2ccccn2c1C(=O)NNC(=O)c1ccc(Cl)cc1Cl?
**A.** IC50 (Pantothenate synthetase): 5.13 µM; MIC [1]: 17.2 µM (≈ 6.25 µg/mL); cytotoxicity at 72 h, 50 µM [2]: 20.1%

**Q.** Which results are given for Cc1nc2ccccn2c1C(=O)N/N=C/c1ccc(Br)cc1?
**A.** IC50 (Pantothenate synthetase): 4.43 µM; MIC [1]: 35 µM (≈ 12.5 µg/mL)

**Q.** For Cc1nc2ccccn2c1C(=O)NCc1ccccc1, which IC50 (Pantothenate synthetase) is on record?
**A.** The IC50 was 2.74 µM.

**Q.** And the MIC [1]?
**A.** The MIC was 23.5 µM (≈ 6.23 µg/mL).

**Q.** What about the cytotoxicity at 72 h, 50 µM [2] of the same compound?
**A.** The cytotoxicity at 72 h, 50 µM was 24.5%.

**Q.** With Cc1nc2ccccn2c1C(=O)NNC(=O)c1cccc([N+](=O)[O-])c1 as the compound, how does the IC50 (Pantothenate synthetase) read?
**A.** Its IC50 is 9.2 µM.

**Q.** What about the MIC [1] of the same compound?
**A.** The MIC was 36.8 µM (≈ 12.5 µg/mL).

**Q.** What does the source list for Cc1ccc(C(=O)NNC(=O)c2c(C)nc3ccccn23)cc1?
**A.** IC50 (Pantothenate synthetase): 3.35 µM; MIC [1]: 80.9 µM (≈ 24.9 µg/mL)

**Q.** Which IC50 (Pantothenate synthetase) does the source give for Cc1nc2ccccn2c1C(=O)NNC(=O)c1ccccc1 here?
**A.** Its IC50 is 3.54 µM.

**Q.** And the MIC [1]?
**A.** Its MIC is 42.4 µM (≈ 12.5 µg/mL).

**Q.** Which IC50 (Pantothenate synthetase) does the source give for Cc1nc2ccccn2c1C(=O)NNC(=O)c1cc([N+](=O)[O-])cc([N+](=O)[O-])c1 here?
**A.** Its IC50 is 6.48 µM.

**Q.** And the MIC [1]?
**A.** Its MIC is 16.2 µM (≈ 6.24 µg/mL).

**Q.** And the cytotoxicity at 72 h, 50 µM [2]?
**A.** Its cytotoxicity at 72 h, 50 µM is 40.6%.

**Q.** For CCOc1ccc(NC(=O)c2c(C)nc3ccccn23)cc1, which IC50 (Pantothenate synthetase) is on record?
**A.** Its IC50 is greater than 25 µM.

**Q.** And the MIC [1]?
**A.** Its MIC is 42.2 µM (≈ 12.5 µg/mL).

**Q.** For COc1ccc(/C=N/NC(=O)c2c(C)nc3ccccn23)cc1, which IC50 (Pantothenate synthetase) is on record?
**A.** Its IC50 is 6.37 µM.

**Q.** What about the MIC [1] of the same compound?
**A.** The MIC was 80.9 µM (≈ 24.9 µg/mL).

**Q.** With COc1cc(/C=N/NC(=O)c2c(C)nc3ccccn23)cc(OC)c1OC as the compound, how does the IC50 (Pantothenate synthetase) read?
**A.** The IC50 was 7.05 µM.

**Q.** And the MIC [1]?
**A.** Its MIC is 67.8 µM (≈ 25 µg/mL).

**Q.** Which IC50 (Pantothenate synthetase) does the source give for Cc1nc2ccccn2c1C(=O)NCCc1ccccc1 here?
**A.** The IC50 was 5.77 µM.

**Q.** And the MIC [1]?
**A.** Its MIC is 89.3 µM (≈ 24.9 µg/mL).

**Q.** For Cc1nc2ccccn2c1C(=O)NNC(=O)c1ccco1, which IC50 (Pantothenate synthetase) is on record?
**A.** The IC50 was 8.93 µM.

**Q.** And the MIC [1]?
**A.** Its MIC is 11 µM (≈ 3.12 µg/mL).

**Q.** What about the cytotoxicity at 72 h, 50 µM [2] of the same compound?
**A.** Its cytotoxicity at 72 h, 50 µM is 16.8%.

**Q.** With Cc1nc2ccccn2c1C(=O)NC1CCCCC1 as the compound, how does the IC50 (Pantothenate synthetase) read?
**A.** The IC50 was 1.99 µM.

**Q.** What about the MIC [1] of the same compound?
**A.** Its MIC is 96.9 µM (≈ 24.9 µg/mL).

**Q.** With Cc1nc2ccccn2c1C(=O)Nc1cccc(C(F)(F)F)c1 as the compound, how does the IC50 (Pantothenate synthetase) read?
**A.** Its IC50 is 7.01 µM.

**Q.** What about the MIC [1] of the same compound?
**A.** The MIC was 78.1 µM (≈ 24.9 µg/mL).

**Q.** For Cc1nc2ccccn2c1C(=O)Nc1ccccn1, which IC50 (Pantothenate synthetase) is on record?
**A.** The IC50 was greater than 25 µM.

**Q.** And the MIC [1]?
**A.** The MIC was 98.8 µM (≈ 24.9 µg/mL).

**Q.** What does the source list for Cc1nc2ccccn2c1C(=O)Nc1ccccc1?
**A.** IC50 (Pantothenate synthetase): 12.8 µM; MIC [1]: 188 µM (≈ 47.2 µg/mL)

**Q.** For Cc1nc2ccccn2c1C(=O)N/N=C/c1ccccc1, which IC50 (Pantothenate synthetase) is on record?
**A.** The IC50 was 4.86 µM.

**Q.** What about the MIC [1] of the same compound?
**A.** Its MIC is 179 µM (≈ 49.9 µg/mL).

**Q.** Which IC50 (Pantothenate synthetase) does the source give for Cc1ccc2nc(C)c(C(=O)NCc3cccs3)n2c1 here?
**A.** The IC50 was 8.12 µM.

**Q.** And the MIC [1]?
**A.** Its MIC is 0.19 µM (≈ 0.0542 µg/mL).

**Q.** What does the source list for Cc1nc2ccccn2c1C(=O)NCc1ccco1?
**A.** IC50 (Pantothenate synthetase): 2.81 µM; MIC [1]: 24.4 µM (≈ 6.23 µg/mL); cytotoxicity at 72 h, 50 µM [2]: 20.7%

**Q.** What does the source list for Cc1nc2ccccn2c1C(=O)N/N=C/c1ccc(C(F)(F)F)cc1?
**A.** IC50 (Pantothenate synthetase): 8.18 µM; MIC [1]: 9.01 µM (≈ 3.12 µg/mL); cytotoxicity at 72 h, 50 µM [2]: 24.6%

**Q.** Which results are given for Cc1nc2ccccn2c1C(=O)Nc1ccc(Cl)cc1?
**A.** IC50 (Pantothenate synthetase): 2.6 µM; MIC [1]: 87.4 µM (≈ 25 µg/mL)

**Q.** For COc1ccccc1C(=O)NNC(=O)c1c(C)nc2ccccn12, which IC50 (Pantothenate synthetase) is on record?
**A.** The IC50 was 8.21 µM.

**Q.** What about the MIC [1] of the same compound?
**A.** The MIC was 19.2 µM (≈ 6.24 µg/mL).

**Q.** And the cytotoxicity at 72 h, 50 µM [2]?
**A.** The cytotoxicity at 72 h, 50 µM was 19%.

**Q.** What does the source list for NNC(=O)c1ccncc1 [ISONIAZID]?
**A.** IC50 (Pantothenate synthetase): > 25 µM; MIC [1]: 0.72 µM (≈ 0.0987 µg/mL)

**Q.** With Cc1nc2ccccn2c1C(=O)N/N=C/c1ccc(O)cc1 as the compound, how does the IC50 (Pantothenate synthetase) read?
**A.** Its IC50 is 7.49 µM.

**Q.** And the MIC [1]?
**A.** Its MIC is 21.2 µM (≈ 6.24 µg/mL).

**Q.** And the cytotoxicity at 72 h, 50 µM [2]?
**A.** The cytotoxicity at 72 h, 50 µM was 19.4%.

**Q.** Which results are given for Cc1ccc(/C=N/NC(=O)c2c(C)nc3ccccn23)cc1?
**A.** IC50 (Pantothenate synthetase): 7.46 µM; MIC [1]: 21.3 µM (≈ 6.24 µg/mL); cytotoxicity at 72 h, 50 µM [2]: 16.7%

**Q.** What does the source list for Cc1nc2ccccn2c1C(=O)N/N=C/c1ccc([N+](=O)[O-])cc1?
**A.** IC50 (Pantothenate synthetase): > 25 µM; MIC [1]: 38.6 µM (≈ 12.5 µg/mL)

**Q.** With CC[C@@H](CO)NCCN[C@@H](CC)CO [ETHAMBUTOL] as the compound, how does the IC50 (Pantothenate synthetase) read?
**A.** Its IC50 is greater than 25 µM.

**Q.** What about the MIC [1] of the same compound?
**A.** The MIC was 7.64 µM (≈ 1.56 µg/mL).

**Q.** Which IC50 (Pantothenate synthetase) does the source give for Cc1nc2ccccn2c1C(=O)Nc1ccc(Br)cc1 here?
**A.** The IC50 was 6.95 µM.

**Q.** What about the MIC [1] of the same compound?
**A.** Its MIC is 37.9 µM (≈ 12.5 µg/mL).

**Q.** With Cc1nc2ccccn2c1C(=O)NNC(=O)c1cccc2ccccc12 as the compound, how does the IC50 (Pantothenate synthetase) read?
**A.** The IC50 was 1.9 µM.

**Q.** And the Tm [3]?
**A.** Its Tm is 51 °C.

**Q.** And the MIC [1]?
**A.** The MIC was 4.53 µM (≈ 1.56 µg/mL).

**Q.** What about the cytotoxicity at 72 h, 50 µM [2] of the same compound?
**A.** The cytotoxicity at 72 h, 50 µM was 28.4%.
